≈ marks a conversion by molar mass, not a printed value. Bounds are passed on as bounds.

What all share (format): functional
Experiment [1] in a line: Minimum inhibitory concentration against aerobic organism Salmonella schottmuelleri strain 2837. The settings on record: Salmonella; read-out: MIC. A digest of the protocol: (§1)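 Agar-dilution MIC in µg/mL against aerobic bacterial strains on tryptocase soy agar, with inoculum applied as spots. Most series used 10^5 cfu per spot, and a later series used 10^4 cfu per spot. In some tables, footnoted strains were instead tested on Mueller-Hinton or nutrient agar. β-Lactamase-producing strains are flagged.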

Another experiment concerns Enterococcus faecalis. Nature of the experiment: Minimum inhibitory concentration against aerobic organism Streptococcus faecalis strain 2864. Summed up:
as §1

The next experiment has as its system Shigella. Description: Minimum inhibitory concentration against aerobic organism Shigella species strain 2880. The note with it: Shigella; read-out: MIC. Summed up:
as §1

A further experiment deals with Klebsiella pneumoniae. Nature of the experiment: Minimum inhibitory concentration against aerobic organism Klebsiella pneumoniae strain 2882. The settings on record: Klebsiella pneumoniae; read-out: MIC. Summed up:
as §1

For another experiment, the system named is Klebsiella aerogenes. Nature of the experiment: Minimum inhibitory concentration against aerobic organism Enterobacter aerogenes strain 2906. The settings on record: Klebsiella aerogenes; read-out: MIC. A digest of the protocol:
as §1

The next experiment concerns Serratia marcescens. Description: Minimum inhibitory concentration against aerobic organism Serratia marcescens strain 2852. The settings on record: Serratia marcescens; read-out: MIC. A digest of the protocol: as §1
For a further experiment, the system named is Streptococcus pyogenes. Description: Minimum inhibitory concentration against aerobic organism Streptococcus pyogenes strain 3124. The note with it: Streptococcus pyogenes; read-out: MIC. Summed up: as §1
Another experiment concerns Escherichia coli. Nature of the experiment: MIC against aerobic organism Escherichia coli strain 2891. The note with it: Escherichia coli; read-out: MIC. A digest of the protocol: as §1
In a further experiment the test system is Proteus mirabilis. Nature of the experiment: Minimum inhibitory concentration against aerobic organism Proteus mirabilis strain 2830. The note with it: Proteus mirabilis; read-out: MIC. A digest of the protocol:
as §1

Another experiment deals with Staphylococcus aureus. Nature of the experiment: Minimum inhibitory concentration against aerobic organism Staphylococcus aureus strain 2868. The settings on record: Staphylococcus aureus; read-out: MIC. Summed up:
as §1

The next experiment relates to Enterobacter cloacae. Nature of the experiment: Minimum inhibitory concentration against aerobic organism Enterobacter cloacae strain 2646. The note with it: Enterobacter cloacae; read-out: MIC. A digest of the protocol:
as §1

In another experiment the test system is Morganella morganii. Description: Minimum inhibitory concentration against aerobic organism Morganella morganii strain 2833. The note with it: Morganella morganii; read-out: MIC. Summed up:
as §1

In a further experiment the test system is Proteus vulgaris. Nature of the experiment: Minimum inhibitory concentration against aerobic organism Proteus vulgaris strain 2829. The settings on record: Proteus vulgaris; read-out: MIC. A digest of the protocol:
as §1

The test system of another experiment is Pseudomonas aeruginosa. Nature of the experiment: Minimum inhibitory concentration against aerobic organism Pseudomonas aeruginosa strain 2835. Summed up:
as §1

In the case of `Cn1nnnc1SCC1=C(C(=O)[O-])N2C(=O)[C@@H](Nc3cc[n+](Cc4ccco4)cc3)[C@H]2SC1`, the MIC (commonly the smallest concentration in the dilution series that meets the test's criterion for growth inhibition) in experiment [1] was 0.0075 µg/mL (≈ 0.0154 µM); in the experiment on Enterococcus faecalis, 128 µg/mL (≈ 264 µM); with Shigella, 0.0075 µg/mL (≈ 0.0154 µM); in the experiment with Klebsiella pneumoniae it was 0.06 µg/mL (≈ 0.124 µM); in the experiment with Klebsiella aerogenes, 8 µg/mL (≈ 16.5 µM); with Serratia marcescens it was 128 µg/mL (≈ 264 µM). The MIC was 0.03 µg/mL (≈ 0.0618 µM) in the experiment on Streptococcus pyogenes; 0.06 µg/mL (≈ 0.124 µM) in the experiment on Escherichia coli; 16 µg/mL (≈ 33 µM) with Proteus mirabilis; 2 µg/mL (≈ 4.12 µM) in the experiment on Staphylococcus aureus; 8 µg/mL (≈ 16.5 µM) in the experiment with Enterobacter cloacae; above 128 µg/mL in the experiment on Morganella morganii. Also, the MIC is below 0.25 µg/mL in the experiment on Proteus vulgaris and 128 µg/mL (≈ 264 µM) in the experiment on Pseudomonas aeruginosa.

For the compound `CC1(C)SC2C(Nc3cc[n+](Cc4ccccc4)cc3)C(=O)N2[C@H]1C(=O)[O-]` (stereo not given in full), the minimal inhibitory concentration (MIC) is 0.125 µg/mL (≈ 0.326 µM) in experiment [1]; 128 µg/mL (≈ 334 µM) against Enterococcus faecalis; 0.25 µg/mL (≈ 0.652 µM) in the experiment with Shigella; 16 µg/mL (≈ 41.7 µM) in the experiment on Klebsiella pneumoniae; 0.25 µg/mL (≈ 0.652 µM) in the experiment with Streptococcus pyogenes; 4 µg/mL (≈ 10.4 µM) in the experiment with Escherichia coli. Besides, the minimum inhibitory concentration (MIC) worked out at 64 µg/mL (≈ 167 µM) in the experiment with Staphylococcus aureus and 4 µg/mL (≈ 10.4 µM) with Enterobacter cloacae.

`CC(=O)OCC1=C(C(=O)[O-])N2C(=O)[C@@H](Nc3cc[n+](Cc4ccccc4)cc3)[C@H]2SC1`: the MIC in experiment [1] is below 0.06 µg/mL; against Enterococcus faecalis it was 128 µg/mL (≈ 291 µM); in the experiment with Shigella it was below 0.06 µg/mL; in the experiment with Klebsiella pneumoniae it was below 0.06 µg/mL; in the experiment on Klebsiella aerogenes, 16 µg/mL (≈ 36.4 µM); in the experiment with Serratia marcescens, above 128 µg/mL. Further, the MIC in the experiment on Escherichia coli is 0.5 µg/mL (≈ 1.14 µM); in the experiment with Proteus mirabilis, above 128 µg/mL; with Staphylococcus aureus it was 4 µg/mL (≈ 9.1 µM); in the experiment with Enterobacter cloacae, 4 µg/mL (≈ 9.1 µM); in the experiment on Morganella morganii it was above 128 µg/mL; in the experiment with Proteus vulgaris, 0.125 µg/mL (≈ 0.284 µM). The compound also returned an MIC in the experiment on Pseudomonas aeruginosa above 128 µg/mL.

Turning to `CC1(C)SC2C(Nc3cc[n+](COCC(Cl)(Cl)Cl)cc3)C(=O)N2[C@H]1C(=O)[O-]` (stereo not given in full), the minimum inhibitory concentration (MIC) in experiment [1] was below 0.06 µg/mL; in the experiment with Enterococcus faecalis, 128 µg/mL (≈ 281 µM); with Shigella, below 0.06 µg/mL; with Klebsiella pneumoniae it was 0.5 µg/mL (≈ 1.1 µM); in the experiment with Escherichia coli, 0.5 µg/mL (≈ 1.1 µM); in the experiment with Staphylococcus aureus it was above 128 µg/mL. In the experiment on Enterobacter cloacae, the minimum inhibitory concentration (MIC) was 0.5 µg/mL (≈ 1.1 µM).

As for `Cn1nnnc1SCC1=C(C(=O)[O-])N2C(=O)C(Nc3cccc[n+]3C)C2SC1` (stereo not given), the MIC in [1] is above 128 µg/mL; in the experiment with Enterococcus faecalis, above 128 µg/mL; in the experiment on Shigella, 32 µg/mL (≈ 76.3 µM); with Klebsiella pneumoniae, 128 µg/mL (≈ 305 µM); with Klebsiella aerogenes, 16 µg/mL (≈ 38.1 µM); with Serratia marcescens, above 128 µg/mL. Moreover, the MIC is 32 µg/mL (≈ 76.3 µM) in the experiment on Streptococcus pyogenes; 64 µg/mL (≈ 153 µM) in the experiment with Escherichia coli; 128 µg/mL (≈ 305 µM) with Proteus mirabilis; above 128 µg/mL in the experiment with Staphylococcus aureus; above 128 µg/mL in the experiment on Enterobacter cloacae; above 128 µg/mL in the experiment with Morganella morganii. The figures for the MIC in the experiment with Proteus vulgaris and against Pseudomonas aeruginosa were 0.5 µg/mL (≈ 1.19 µM) and above 128 µg/mL, respectively.

On to `COC[n+]1ccc(N[C@@H]2C(=O)N3C(C(=O)[O-])=C(CSc4nnnn4C)CS[C@H]23)cc1`, for which the minimum inhibitory concentration (MIC) in experiment [1] is 1 µg/mL (≈ 2.22 µM); with Enterococcus faecalis, above 128 µg/mL; in the experiment on Shigella, 0.5 µg/mL (≈ 1.11 µM); in the experiment with Klebsiella pneumoniae, 1 µg/mL (≈ 2.22 µM); with Klebsiella aerogenes, 64 µg/mL (≈ 142 µM); in the experiment on Serratia marcescens, above 128 µg/mL. In addition, the minimal inhibitory concentration (MIC) is 0.125 µg/mL (≈ 0.278 µM) in the experiment on Streptococcus pyogenes; 0.125 µg/mL (≈ 0.278 µM) in the experiment on Escherichia coli; 64 µg/mL (≈ 142 µM) in the experiment with Proteus mirabilis; 16 µg/mL (≈ 35.6 µM) in the experiment on Staphylococcus aureus; 32 µg/mL (≈ 71.2 µM) in the experiment on Enterobacter cloacae; above 128 µg/mL in the experiment with Morganella morganii. The MIC was below 0.06 µg/mL with Proteus vulgaris and above 128 µg/mL against Pseudomonas aeruginosa.

These data come from ChEMBL document CHEMBL1122046, “Quaternary heterocyclylamino beta-lactams: a generic alternative to the classical acylamino side chain” (1982).
